Screening results: PubChem BioAssay, Johns Hopkins Ion Channel Center
Shown are actives, neighbours in structure and some others; about 3.7% of the full set was active somewhere.
KCNQ1 inh: human KCNQ1 channel inhibition; P51787; AID 2642; B-score at 10 µM; CHO-K1 KCNQ1, FluxOR thallium flux fluorescence; hits give high values; hit rate 1.3% among 310,000;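 active = compounds whose thallium flux B-score, printed positive for inhibition, exceeds three library SD while starting fluorescence stays within three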;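 also: channel opened by potassium depolarization with thallium stimulus after 20 min compound exposure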
Target sequence (P51787 whole entry, looked up): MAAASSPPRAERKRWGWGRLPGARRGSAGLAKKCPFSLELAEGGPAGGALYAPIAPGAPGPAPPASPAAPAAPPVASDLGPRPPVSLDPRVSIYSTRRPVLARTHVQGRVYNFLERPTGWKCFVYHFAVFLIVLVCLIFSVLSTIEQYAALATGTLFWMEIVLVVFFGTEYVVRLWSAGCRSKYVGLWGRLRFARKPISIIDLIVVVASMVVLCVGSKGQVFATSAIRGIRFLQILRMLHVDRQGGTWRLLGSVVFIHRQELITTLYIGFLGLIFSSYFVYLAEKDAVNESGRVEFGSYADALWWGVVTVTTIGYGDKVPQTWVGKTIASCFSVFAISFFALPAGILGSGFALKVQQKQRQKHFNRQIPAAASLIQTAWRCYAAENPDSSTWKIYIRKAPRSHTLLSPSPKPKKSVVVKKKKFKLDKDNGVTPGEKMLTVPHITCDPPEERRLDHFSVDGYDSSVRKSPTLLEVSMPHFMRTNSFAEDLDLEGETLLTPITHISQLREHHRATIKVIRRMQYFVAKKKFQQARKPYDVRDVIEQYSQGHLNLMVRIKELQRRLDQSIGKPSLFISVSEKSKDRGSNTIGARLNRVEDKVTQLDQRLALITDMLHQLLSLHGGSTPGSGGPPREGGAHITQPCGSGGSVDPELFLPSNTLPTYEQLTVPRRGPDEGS
Kir21 inh: blocks the mouse Kir2.1 inward-rectifier potassium channel. P35561. B-score at 10 µM. hit rate 0.85% among 310,000. AID 1672. HEK293-Kir2.1, FluxOR thallium flux fluorescence; hits give low values;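 active = fluorescence ratio B-score at or below minus 3 SD of library scores, with starting-brightness B-score within 2 SD, cut at about -4.2 in these data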;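 also: channel flux triggered by added potassium and thallium sulfate stimulus; B-score of peak minus minimum fluorescence over baseline after thallium stimulus; more negative B-score means stronger Kir2.1 block with less thallium influx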
KCNK3 inh: human KCNK3 channel inhibition, primary screen; O14649; CHO-KCNK3 thallium flux, FluxOR fluorescence; hits give low values; B-score at 10 µM; hit rate 0.84% among 340,000; AID 602410;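 active = B-score under library mean minus 4 SD, starting fluorescence ratio at most library mean plus 5 SD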;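 also: more negative B-score means stronger inhibition of thallium flux through KCNK3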
KCNK9 inh: blocks the human KCNK9 two-pore domain potassium channel | Q9NPC2 | hit rate 1.2% among 310,000 | HEK293 KCNK9, FluxOR thallium flux fluorescence; hits give low values | B-score at 10 µM | AID 488922;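 active = ratio B-score over 3 SD below the library mean, with starting fluorescence within 5 SD of its mean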;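 also: negative B-score means less thallium flux so channel inhibition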
hERG rescue: compounds protecting human hERG from proarrhythmic drug block. activation (rescue from dofetilide block), less the hit threshold, % at 10 µM. CHO-hERG, FluxOR thallium flux, dofetilide IC70 present. hit rate 0.51% among 310,000. AID 1511;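 active = activation above the mean of controls blocked by dofetilide plus 5 SD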;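 also: thallium influx through hERG after potassium depolarization seen as dye fluorescence rise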
KCNQ1 pot: potentiators or activators of human KCNQ1 potassium channel; B-score at 10 µM; P51787; hit rate 0.35% among 310,000; CHO-K1 KCNQ1, thallium flux FluxOR fluorescence; hits give high values;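 active = fluorescence ratio B-score, a plate-corrected score, at least three library SD, with initial intensity B-score within 5 SD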
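assay system = CHO-K1 cells stably expressing KCNQ1 | medium = assay buffer, equal DMSO in all wells | timing = 37 °C overnight plating, 90-min dark dye load, 20-min compound pretreatment | measured by = kinetic FluxOR thallium fluorescence, 10-s 1-Hz baseline, 110-s post-stimulus read | measure = fluorescence change relative to baseline, converted to B score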
Numbers stand for hits.

Screening CNC(=O)/C(C#N)=C/c1cccc(Oc2ccccc2)c1 returned KCNQ1 inh inactive, Kir21 inh -5.1, KCNK3 inh inactive, KCNK9 inh inactive, hERG rescue inactive and KCNQ1 pot inactive.
O=C(O)c1sccc1NC(=O)c1c(Cl)cccc1Cl was read as KCNQ1 inh inactive, Kir21 inh inactive, KCNK3 inh inactive, KCNK9 inh inactive, hERG rescue inactive and KCNQ1 pot inactive.
For Clc1cccc(-c2nc(NCCN3CCOCC3)c3ccccc3n2)c1 the results were KCNQ1 inh inactive, Kir21 inh inactive, KCNK3 inh inactive, KCNK9 inh inactive, hERG rescue inactive and KCNQ1 pot inactive.
CCOC(=O)Cc1c(C)nc2c(-c3ccc(Cl)cc3)c(C)nn2c1C was read as KCNQ1 inh inactive, Kir21 inh inactive, KCNK3 inh inactive, KCNK9 inh inactive, hERG rescue inactive and KCNQ1 pot inactive.
Screening CCCCC(CC)CN1C(=O)/C(=C/c2ccncc2)SC1=S (stereo unspecified) returned KCNQ1 inh 7, Kir21 inh inactive, KCNK3 inh inactive, KCNK9 inh inactive, hERG rescue inactive and KCNQ1 pot inactive.
`CCOC(=O)C1(C(=O)OCC)C(C(=O)c2ccccc2)C1c1ccccc1` (stereo unspecified) gave KCNK3 inh inactive.
O=C(CN1CCCCC1)Nc1c2c(nc3ccccc13)N(c1ccccc1)CC2 was read as KCNQ1 inh inactive, Kir21 inh inactive, KCNK3 inh inactive, KCNK9 inh inactive, hERG rescue inactive and KCNQ1 pot inactive.
CN(Cc1ccccc1N1CCCC1)C(=O)c1cc2ccccc2o1 was read as KCNK3 inh -11.
`Cc1ccc(Cl)cc1N1CCN(C(=O)C2(S(=O)(=O)c3ccc(Cl)cc3)CC2)CC1` gave KCNQ1 inh 6, Kir21 inh inactive, KCNK3 inh inactive, KCNK9 inh inactive, hERG rescue inactive and KCNQ1 pot inactive.
CCn1c2ccccc2c2cc(NC(=O)COc3ccccc3)ccc21 was read as KCNQ1 inh inactive, Kir21 inh inactive, KCNK3 inh inactive, KCNK9 inh inactive, hERG rescue 5.4 and KCNQ1 pot inactive.
Screening CCOC(=O)c1sc(NC(=O)c2ccc(OC(C)=O)cc2)nc1C returned KCNQ1 inh inactive, Kir21 inh inactive, KCNK3 inh inactive, KCNK9 inh inactive, hERG rescue inactive and KCNQ1 pot 13.
Screening CN(Cc1ccc(C#CCCO)cc1)CC1CCCN(CCc2ccc(Cl)cc2)C1 (stereo unspecified) returned KCNQ1 inh inactive, Kir21 inh -9.4, KCNK3 inh inactive, KCNK9 inh inactive, hERG rescue inactive and KCNQ1 pot inactive.
`CCOC(=O)C1CCN(Cc2cccc(OCc3ccccc3)c2)CC1` gave KCNQ1 inh inactive, Kir21 inh -7.87, KCNK3 inh inactive, KCNK9 inh inactive, hERG rescue inactive and KCNQ1 pot inactive.
`CC(=O)N1CCc2cc(S(=O)(=O)N3CCc4ccccc43)ccc21` gave KCNQ1 inh inactive, Kir21 inh inactive, KCNK3 inh inactive, KCNK9 inh inactive, hERG rescue inactive and KCNQ1 pot inactive.
Cc1cc(Cl)c(S(=O)(=O)N2CCN(c3ccc(F)cc3)CC2)cc1OCC(N)=O was read as KCNQ1 inh inactive, Kir21 inh inactive, KCNK3 inh inactive, KCNK9 inh inactive, hERG rescue 6.0 and KCNQ1 pot inactive.
Cc1cccc(-n2nc3c(c2NC(=O)C2CC2)CS(=O)(=O)C3)c1C was read as KCNQ1 inh inactive, Kir21 inh inactive, KCNK3 inh inactive, KCNK9 inh inactive, hERG rescue inactive and KCNQ1 pot inactive.
FC(F)(F)c1ccc(Cl)c(-n2c(Cc3cccs3)n[nH]c2=S)c1 was read as KCNQ1 inh inactive, Kir21 inh inactive, KCNK3 inh inactive, KCNK9 inh inactive, hERG rescue inactive and KCNQ1 pot inactive.
For Cc1cc(C(C)(C)C)oc1C(=O)N(CC(=O)NC1CCCC1)c1cccc(C(F)(F)F)c1 the results were KCNQ1 inh inactive, Kir21 inh inactive, KCNK3 inh -9, KCNK9 inh -8, hERG rescue inactive and KCNQ1 pot inactive.
For CC(C)C(C)(C#N)NC(=O)CSc1nc2scc(-c3ccco3)c2c(=O)n1-c1ccccc1 (stereo unspecified) the results were KCNQ1 inh inactive, Kir21 inh inactive, KCNK3 inh inactive, KCNK9 inh inactive, hERG rescue inactive and KCNQ1 pot inactive.
